Reference: the array DNA melting data of Ke et al. (doi:10.1101/2024.01.08.574731)

Key:
[1] = folding enthalpy; higher = less favourable; fluorescence melt of hairpins on a sequencing array, two-state fit; details: sodium 0.088 M
How it was run: (§1)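 Folding enthalpy and melting temperature come from bootstrapped two-state fits to Cy3 fluorescence of library hairpins carrying annealed Cy3 and quencher oligos on a sequenced MiSeq flow cell. Imaging was done in 50 mM Na-HEPES pH 8.0, 25 mM NaCl, stepping by 2.5 °C up to 60 °C, and signals were normalised to pre-quench Cy3 and to control constructs. Results of four replicates were combined by inverse variance, and fitted temperatures were raised by 9.35 °C to match UV melts.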

[2] = melting temperature; fluorescence melt of hairpins on a sequencing array, two-state fit, raised by 9.35 °C to match UV melts; details: sodium 0.088 M
How it was run: as §1

| Sequence | folding enthalpy [1] [kcal/mol] | Tm [2] [°C] |
| --- | --- | --- |
| GTAAGGCGAAAGCCTAC (((.(((....)))))) | -11.4 | 46 |
| GATCGGAGAGCCGATC ((((((....)))))) | -30.3 | 54.8 |
| GTACGGCGAAAGCCCTAC (((.(((....))).))) | -12.5 | 35.9 |
| GATCAGCTGCTGATC ((((((...)))))) | -47.7 | 50.7 |
| GTGATCGAAAGATGTCAC ((((((....)))..))) | -13.7 | 29.9 |
| GTGAATGGAAACATTCGC (.(((((....))))).) | -25.4 | 49.9 |
| GCGACCCTTCGC ((((....)))) | -26.3 | 51.1 |
| GCGGATCCCCGC ((((....)))) | -23.3 | 56.4 |
| GATATCGCGAAAGCGATC (((..(((....)))))) | -7.08 | 35.2 |
| GGATCAGGAAACCGATCC (((((.(....).))))) | -39 | 46.4 |
| GGTAAGGAAACTTACC ((((((....)))))) | -32.2 | 50.3 |
| GAATGCCGAAAGGCGTTC (((.(((....))).))) | -27.7 | 61.6 |
| GGGTTAGGAAACTAGCCC (((.(((....))).))) | -24.3 | 49 |
| GCGATGCGAAAGCCGCGC (((..((....))..))) | -27.7 | 64.7 |
| ATCGTGAAAACGAT (((((....))))) | -19.6 | 49.5 |
| GACTCCGAAAGGAGTGTC ((((((....)))..))) | -12.3 | 58.4 |
| GATCTAGTGATAGATC ((((((....)))))) | -34.5 | 45.7 |
| GATCCATGATTGGATC ((((((....)))))) | -38.4 | 51.9 |
| GCGTTTGGAAACGAATGC ((.((.(....).)).)) | -25.5 | 36 |
| GATCTTTTGTAAGATC ((((((....)))))) | -31.1 | 44.2 |
| GCGGTGCGAAAGCAAAGC ((..(((....)))..)) | -32.1 | 63.3 |
| GGGACAGGAAACTGCCCC (((.(((....))).))) | -35.2 | 50.8 |
| GCCGGGCGAAAGCCATGC ((..(((....)))..)) | -14.4 | 42.4 |
| GCAGCGACGAAAGTCTGC (((..(((....)))))) | -16.1 | 48.3 |

| Sequence | folding enthalpy [1] [kcal/mol] | Tm [2] [°C] |
| --- | --- | --- |
| GATAGACCGAAAGGTATC (((..(((....)))))) | -11.3 | 28.2 |
| GGAGGTGGAAACGCTTCC (((.(.(....).).))) | -23.3 | 34.3 |
| GATCGTAATAACGATC ((((((....)))))) | -37 | 53.9 |
| GCGTAATTACGC ((((....)))) | -30 | 51.7 |
| GAGCCCACGAAAGTGCTC (((..(((....)))))) | -16 | 35.8 |
| CGCCCCGGAAACGGCGCG (((.(((....))).))) | -36.5 | 52.1 |
| GCATTGCCGAAAGGCTGC (((..(((....)))))) | -14.8 | 46.5 |
| GATAGACGAAAGTCCATC (((.(((....))).))) | -13.3 | 35.1 |
| GAGGACGGAAACATCCTC (((((.(....).))))) | -26.7 | 38.3 |
| GCGCAGCGAAAGCCGAGC ((.(.((....)).).)) | -9.37 | 46.7 |
| GATTTTGAAAAAAATC ((((((....)))))) | -23.7 | 40.7 |
| GATCTACCGATAGATC ((((((....)))))) | -35.5 | 37.8 |
| GGAGCCACGAAAGTGTCC (((..(((....)))))) | -8.88 | 28.5 |
| GATCAACACGTTGATC ((((((....)))))) | -40.2 | 53.6 |
| CGGCTTCGGAAACGACCG (((..(((....)))))) | -18.2 | 37.9 |
| GGACGTGGAAACACGCCC ((.((((....)))).)) | -35.7 | 53 |
| GTGGCCGAAAGGCCCCAC ((((((....)))..))) | -5.99 | 38.1 |
| GATCGGGCCGCCGATC ((((((....)))))) | -37.2 | 59.1 |
| GTTTGCGAAAGCAGAAC ((((((....))).))) | -13.7 | 44.5 |
| GTGGCCGAAAGGCGGCAC ((((((....)))..))) | -13.8 | 46.7 |
| GAAGCGCGAAAGCGTTTC (((.(((....))).))) | -23.1 | 56 |
| GTACGGGAAACCGTAC ((((((....)))))) | -27.9 | 63.2 |
| GTAGACGAAAGTCAATAC ((((((....)))..))) | -13.5 | 27.6 |
